Measured values as given in ChEMBL document CHEMBL1250521, “Design, synthesis, and preliminary biological evaluation of new isoform-selective f-current blockers” (J Med Chem, 2010).

How the values were obtained:
[1] = target: T1, Potassium/sodium hyperpolarization-activated cyclic nucleotide-gated channel 2 (Mus musculus, UniProt O88703); assay: Blockade of mouse HCN2 expressed in HEK293 cells at -120 f-current amplitude by patch-clamp electrophysiological assay; format: cell-based
T1 sequence (O88703 whole entry): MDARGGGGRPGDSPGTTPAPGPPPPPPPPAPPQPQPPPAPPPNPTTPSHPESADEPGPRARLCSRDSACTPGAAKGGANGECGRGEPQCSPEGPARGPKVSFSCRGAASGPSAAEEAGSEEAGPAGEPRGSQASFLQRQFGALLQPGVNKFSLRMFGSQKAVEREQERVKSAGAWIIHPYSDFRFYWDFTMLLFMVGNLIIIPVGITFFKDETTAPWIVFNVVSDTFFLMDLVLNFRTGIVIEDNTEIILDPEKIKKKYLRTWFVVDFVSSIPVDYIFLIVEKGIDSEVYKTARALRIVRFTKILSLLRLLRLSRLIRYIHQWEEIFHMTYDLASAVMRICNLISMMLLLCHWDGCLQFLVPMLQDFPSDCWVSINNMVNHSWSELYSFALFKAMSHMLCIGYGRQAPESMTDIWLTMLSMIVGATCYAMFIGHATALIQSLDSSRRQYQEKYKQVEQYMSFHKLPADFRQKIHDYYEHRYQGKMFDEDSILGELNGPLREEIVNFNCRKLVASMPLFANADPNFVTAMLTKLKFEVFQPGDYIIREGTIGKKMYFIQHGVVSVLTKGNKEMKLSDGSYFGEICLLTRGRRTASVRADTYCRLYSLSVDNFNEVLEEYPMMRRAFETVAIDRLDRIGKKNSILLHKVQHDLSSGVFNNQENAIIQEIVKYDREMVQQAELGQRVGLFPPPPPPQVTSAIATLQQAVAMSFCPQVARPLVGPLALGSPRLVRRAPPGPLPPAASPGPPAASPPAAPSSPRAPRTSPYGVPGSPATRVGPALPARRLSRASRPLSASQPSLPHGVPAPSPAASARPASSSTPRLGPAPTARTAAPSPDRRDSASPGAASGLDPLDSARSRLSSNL
Procedure, shortened: (§1)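 HEK293 cells stably transfected with mouse HCN1, mouse HCN2 or human HCN4. Patch-clamp recordings of hyperpolarization-activated f-current at varied concentrations to derive EC50.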

[2] = target: Potassium/sodium hyperpolarization-activated cyclic nucleotide-gated channel 1 (Mus musculus, UniProt O88704); assay: Blockade of mouse HCN1 expressed in HEK293 cells at -120 f-current amplitude by patch-clamp electrophysiological assay; format: cell-based; procedure, shortened: as §1
[3] = target: Potassium/sodium hyperpolarization-activated cyclic nucleotide-gated channel 1 (Mus musculus) (UniProt O88704); assay: Blockade of mouse HCN1 expressed in HEK293 cells at 5 uM at -120 f-current amplitude by patch-clamp electrophysiological assay relative to control; format: cell-based
Procedure, shortened: (§2)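 Single-concentration patch-clamp screen at 5 μM on HEK293 cells stably expressing mouse HCN1 or human HCN4. f-current block normalized to control; mean ± SEM of three to five experiments.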

[4] = target: T2, Potassium/sodium hyperpolarization-activated cyclic nucleotide-gated channel 4 (Homo sapiens) (UniProt Q9Y3Q4); assay: Blockade of human HCN4 expressed in HEK293 cells at 5 uM at -120 f-current amplitude by patch-clamp electrophysiological assay relative to control; format: cell-based; procedure, shortened: as §2
T2 sequence (whole entry): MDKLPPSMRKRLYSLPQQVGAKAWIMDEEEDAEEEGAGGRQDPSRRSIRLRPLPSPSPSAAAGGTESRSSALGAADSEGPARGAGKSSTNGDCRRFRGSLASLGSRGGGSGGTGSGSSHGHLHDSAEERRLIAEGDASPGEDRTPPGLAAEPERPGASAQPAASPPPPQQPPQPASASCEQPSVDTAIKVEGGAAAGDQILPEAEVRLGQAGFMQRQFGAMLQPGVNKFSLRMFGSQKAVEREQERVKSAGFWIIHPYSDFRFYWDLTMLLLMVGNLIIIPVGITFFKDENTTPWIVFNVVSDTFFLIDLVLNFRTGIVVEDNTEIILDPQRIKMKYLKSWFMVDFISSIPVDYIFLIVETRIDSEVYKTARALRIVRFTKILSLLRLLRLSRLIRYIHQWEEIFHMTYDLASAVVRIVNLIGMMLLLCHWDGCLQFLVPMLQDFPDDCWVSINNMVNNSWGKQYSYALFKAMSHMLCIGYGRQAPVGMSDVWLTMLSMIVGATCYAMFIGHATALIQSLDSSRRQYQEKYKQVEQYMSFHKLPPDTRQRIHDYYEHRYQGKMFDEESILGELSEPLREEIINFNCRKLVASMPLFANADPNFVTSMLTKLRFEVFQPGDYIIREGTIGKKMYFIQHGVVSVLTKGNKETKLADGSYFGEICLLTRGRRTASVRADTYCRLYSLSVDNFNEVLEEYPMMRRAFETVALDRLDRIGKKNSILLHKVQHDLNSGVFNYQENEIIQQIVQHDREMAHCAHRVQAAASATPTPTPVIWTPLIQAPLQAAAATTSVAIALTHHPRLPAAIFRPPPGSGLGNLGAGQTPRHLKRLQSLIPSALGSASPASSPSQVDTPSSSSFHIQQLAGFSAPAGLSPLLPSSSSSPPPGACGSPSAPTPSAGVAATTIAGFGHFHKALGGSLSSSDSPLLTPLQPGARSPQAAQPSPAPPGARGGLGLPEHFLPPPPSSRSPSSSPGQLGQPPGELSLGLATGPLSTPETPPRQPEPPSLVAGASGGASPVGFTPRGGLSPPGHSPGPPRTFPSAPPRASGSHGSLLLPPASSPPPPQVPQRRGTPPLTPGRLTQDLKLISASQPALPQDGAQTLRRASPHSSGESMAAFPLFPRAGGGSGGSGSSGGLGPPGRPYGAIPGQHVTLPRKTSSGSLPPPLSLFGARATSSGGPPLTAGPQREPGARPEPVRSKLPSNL

[5] = target: T3, Potassium/sodium hyperpolarization-activated cyclic nucleotide-gated channel 4 (Homo sapiens, UniProt Q9Y3Q4); assay: Blockade of human HCN4 expressed in HEK293 cells at -120 f-current amplitude by patch-clamp electrophysiological assay; format: cell-based; procedure, shortened: as §1
T3 sequence (Q9Y3Q4 whole entry): T2 sequence (whole entry)

[6] = Blockade of HCN in guinea pig spontaneously beating atria assessed as reduction of heart rate measured for 15 mins; format: tissue-based, Cavia porcellus
Procedure, shortened: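 Isolated spontaneously beating guinea pig atria; cumulative concentrations 10-9-10-4 M applied, decrease in atrial rate recorded. EC50 obtained by fitting the concentration-effect curve to the Hill equation; mean ± SEM of three to four experiments.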

[7] = species: Mus musculus; assay: Selectivity ratio of EC50 for mouse HCN2 to EC50 for mouse HCN1
Procedure, shortened: (§3)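 Selectivity expressed as the ratio of EC50 values from patch-clamp on stably transfected HEK293 cells expressing mouse HCN1, mouse HCN2 or human HCN4.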

[8] = Selectivity ratio of EC50 for mouse HCN2 to EC50 for human HCN4; procedure, shortened: as §3
[9] = Selectivity ratio of EC50 for mouse HCN1 to EC50 for human HCN4; procedure, shortened: as §3
[10] = species: Mus musculus; assay: Selectivity ratio of EC50 for mouse HCN1 to EC50 for mouse HCN2; procedure, shortened: as §3

Sequence of Potassium/sodium hyperpolarization-activated cyclic nucleotide-gated channel 1 (O88704 whole entry): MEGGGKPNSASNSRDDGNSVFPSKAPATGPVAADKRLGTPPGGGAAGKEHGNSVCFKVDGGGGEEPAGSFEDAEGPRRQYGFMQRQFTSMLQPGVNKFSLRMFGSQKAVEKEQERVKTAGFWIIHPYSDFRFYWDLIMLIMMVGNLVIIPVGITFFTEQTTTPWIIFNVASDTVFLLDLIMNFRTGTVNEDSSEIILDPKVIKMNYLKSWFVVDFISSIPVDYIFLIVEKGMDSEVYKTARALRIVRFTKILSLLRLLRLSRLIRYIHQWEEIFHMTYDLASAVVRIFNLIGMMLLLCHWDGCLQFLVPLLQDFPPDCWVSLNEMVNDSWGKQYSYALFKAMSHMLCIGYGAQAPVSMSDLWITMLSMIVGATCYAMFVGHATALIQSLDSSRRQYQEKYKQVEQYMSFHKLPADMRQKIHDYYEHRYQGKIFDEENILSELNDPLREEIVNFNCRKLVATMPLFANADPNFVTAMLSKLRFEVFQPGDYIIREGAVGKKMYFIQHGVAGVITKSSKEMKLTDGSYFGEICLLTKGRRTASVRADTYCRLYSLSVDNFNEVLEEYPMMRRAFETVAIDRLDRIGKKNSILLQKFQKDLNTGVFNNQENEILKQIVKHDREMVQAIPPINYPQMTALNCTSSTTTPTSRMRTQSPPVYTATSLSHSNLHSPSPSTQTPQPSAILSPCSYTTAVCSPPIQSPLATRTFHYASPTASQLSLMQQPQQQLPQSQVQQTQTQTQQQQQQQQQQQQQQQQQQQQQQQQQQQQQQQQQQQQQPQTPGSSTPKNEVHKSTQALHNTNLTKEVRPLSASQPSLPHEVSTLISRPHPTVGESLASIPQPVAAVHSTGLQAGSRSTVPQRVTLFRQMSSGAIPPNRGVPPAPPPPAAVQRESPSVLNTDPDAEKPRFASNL
Sequence of Potassium/sodium hyperpolarization-activated cyclic nucleotide-gated channel 1 (Mus musculus) (O88704 whole entry): as above

| EC50 [1] | EC50 [2] | residual activity [3] | residual activity [4] | EC50 [5] | Selectivity ratio [7] | Selectivity ratio [8] | Selectivity ratio [9] | Selectivity ratio [10] | Compound | EC50 [6] |
| --- | --- | --- | --- | --- | --- | --- | --- | --- | --- | --- |
| 17.2 µM | 2.31 µM | 35% | 53% | 7.23 µM |  |  |  |  | COc1ccc(CCN(C)C/C=C/CN2C=Cc3cc(OC)c(OC)cc3CC2=O)cc1OC | 11.3 µM |
| 2.3 µM | 9.41 µM | 63% | 83% | 24.9 µM | 4 | 10 |  |  | COc1ccc([C@@H](C)CN(C)C/C=C\CN2C=Cc3cc(OC)c(OC)cc3CC2=O)cc1OC | 7.1 µM |
|  |  | 60% | 73% |  |  |  |  |  | COc1ccc([C@@H](C)CN(C/C=C/CN2C=Cc3cc(OC)c(OC)cc3CC2=O)C/C=C/CN2C=Cc3cc(OC)c(OC)cc3CC2=O)cc1OC |  |
| 50.1 µM | 17.9 µM | 76% | 92% | 136 µM |  |  |  |  | COc1ccc([C@H](C)CN(C/C=C\CN2C=Cc3cc(OC)c(OC)cc3CC2=O)C/C=C\CN2C=Cc3cc(OC)c(OC)cc3CC2=O)cc1OC |  |
| 25.5 µM | 31.3 µM | 76% | 91% | 31.6 µM |  |  |  |  | COc1ccc([C@H](C)CN(C)C/C=C\CN2C=Cc3cc(OC)c(OC)cc3CC2=O)cc1OC |  |
| 18.3 µM | 0.6 µM | 27% | 93% | 104 µM |  |  | 170 | 30 | COc1ccc([C@@H](C)CN(C/C=C\CN2C=Cc3cc(OC)c(OC)cc3CC2=O)C/C=C\CN2C=Cc3cc(OC)c(OC)cc3CC2=O)cc1OC | 113 µM |
| 24.6 µM | 5.6 µM | 53% | 59% | 7.14 µM |  |  |  |  | COc1ccc(CCN(C)C/C=C\CN2C=Cc3cc(OC)c(OC)cc3CC2=O)cc1OC | 15.8 µM |
| 5.45 µM | 16.8 µM |  |  | 8.57 µM |  |  |  |  | COc1ccc(CCN(C)CCCN2CCc3cc(OC)c(OC)cc3CC2=O)cc1OC [ZATEBRADINE] | 13.4 µM |
| 4.52 µM | 4.5 µM | 47% | 49% | 4.28 µM |  |  |  |  | COc1cc2c(cc1OC)CC(=O)N(CCCN(C)C[C@H]1Cc3cc(OC)c(OC)cc31)CC2 [IVABRADINE] |  |
|  |  | 85% | 72% |  |  |  |  |  | COc1ccc([C@@H](C)CN(C)C/C=C/CN2C=Cc3cc(OC)c(OC)cc3CC2=O)cc1OC |  |
|  |  | 93% | 83% |  |  |  |  |  | COc1ccc([C@H](C)CN(C/C=C/CN2C=Cc3cc(OC)c(OC)cc3CC2=O)C/C=C/CN2C=Cc3cc(OC)c(OC)cc3CC2=O)cc1OC |  |
|  |  | 85% | 71% |  |  |  |  |  | COc1ccc([C@H](C)CN(C)C/C=C/CN2C=Cc3cc(OC)c(OC)cc3CC2=O)cc1OC |  |
| 147 µM | 107 µM | 82% | 75% | 70.7 µM |  |  |  |  | COc1ccc(CCN(C/C=C\CN2C=Cc3cc(OC)c(OC)cc3CC2=O)C/C=C\CN2C=Cc3cc(OC)c(OC)cc3CC2=O)cc1OC |  |
